In the library only some 0.9% were active in any assay of this set; here they are far more common.
PolyA inh – blocks polyadenylation in yeast reporter cells; S. cerevisiae SKY197-pL101 polyadenylation reporter, beta-gal luminescence; efflux-impaired pdr1/pdr3 knockout yeast; score 100 = 6 SD above DMSO; AID 1875; 300,000 tested, 0.02% active; activity score, % at 12 µM;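 active means lowest replicate activity score at least 50, where 100 means six control SD above control mean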;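 further: yeast exposed to compound for 9 h at 30 °C; higher score means more reporter readthrough which indicates perturbed polyadenylation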
MT1-MMP act inh – inhibitors of human MT1-MMP activation. GFP/RFP ratio change, % at 20 µM. P50281. 360,000 tested, 0.061% active. HT1080 RFP-PRO-GFP cells, GFP/RFP ratio fluorescence, overnight; percent of plate control window, DMSO zero;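 active means GFP/RFP ratio change of at least 30% with cell ATP level not reduced by more than half and red fluorescence within 50% of control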
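Test system: HT1080 cells expressing an RFP-PRO-GFP fluorescent reporter construct / Compound dosing: single-point 20 µM compound, 1% DMSO / Schedule: cells overnight before dosing, compound overnight, 37 °C, 5% CO2 / Evaluation: GFP/RFP fluorescence ratio / Control set: DMSO and RFP-L50D-GFP cell wells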
SKN-1 inh – C. elegans SKN-1 inhibition; C. elegans VP596 Pgst-4::GFP/RFP ratio, acrylamide-induced, 24 h; AID 624304; inhibition, % at 21.8 µM; 360,000 tested, 0.49% active;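 active means interference check ratio from 0.5 to 1.5 plus GFP to RFP signal ratio inhibition reaching or exceeding a fixed threshold, cut at about 30% in these data, passing the limit was not always enough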
DDE Tn7 FP inh – disrupts Tn7 cyclic peptide binding to fibrin D-Dimer-E complex. P02675. FP displacement of FITC-Tn7 peptide from fibrin DD(E); 0% = median of compound wells per plate. inhibition, % at 8.3 µM. 370,000 tested, 0.13% active. AID 720508;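 active means inhibition above the mean of compounds falling within the control limits plus 3 SD of them, cut at about 14% in these data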;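 further: 0% = plate median of compound wells and 100% = 10 µM Aha-Tn7 peptide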
Target sequence (P02675 whole entry, looked up): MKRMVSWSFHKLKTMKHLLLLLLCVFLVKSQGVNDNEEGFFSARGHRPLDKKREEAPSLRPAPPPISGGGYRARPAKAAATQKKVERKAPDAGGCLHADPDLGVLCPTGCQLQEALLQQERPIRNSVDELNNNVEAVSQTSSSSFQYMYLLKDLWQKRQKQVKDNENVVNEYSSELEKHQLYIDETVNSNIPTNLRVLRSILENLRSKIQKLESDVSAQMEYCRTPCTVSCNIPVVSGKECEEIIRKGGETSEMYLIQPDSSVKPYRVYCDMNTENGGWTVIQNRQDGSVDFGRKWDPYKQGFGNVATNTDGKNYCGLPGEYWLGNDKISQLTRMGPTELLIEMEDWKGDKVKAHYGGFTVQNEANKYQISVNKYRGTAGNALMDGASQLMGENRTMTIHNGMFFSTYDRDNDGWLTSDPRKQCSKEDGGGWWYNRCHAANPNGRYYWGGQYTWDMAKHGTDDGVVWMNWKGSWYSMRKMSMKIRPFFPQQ
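Also added: labelled Tn7 tracer, 0.1 µM; Assay system: human fibrin DD(E) protein; Amount: 2 µM fibrin DD(E); Schedule: 10 min compound pre-incubation, 3 h probe incubation at room temperature; Repeats: one replicate per compound; Read-out basis: percent inhibition; Measured by: fluorescence polarization of the labelled Tn7 tracer.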
DAGLB inh – blocks human DAGLB lipase activity. Q8NCG7. HEK293T DAGLB membrane lysate, EnzChek fluorogenic substrate. inhibition, % at 5.17 µM. 340,000 tested, 0.059% active; in the data active means inhibition above about 34%;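 further: 0% = enzyme with vehicle and 100% = wells lacking enzyme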
DDE Tn6 FP inh – inhibitors of Tn6 peptide binding to human fibrin DD(E); AID 720509; inhibition, % at 8.3 µM; 370,000 tested, 0.21% active; Fibrin DD(E) TRITC-Tn6 fluorescence polarization displacement;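 active means inhibition above a per-campaign cutoff: mean of compounds within control limits plus 3 SD, cut at about 15% in these data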;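 further: 0% = median of all compound wells on the plate and 100% = blocking peptide control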
Tn7 DDE conf – confirmation of inhibitors of Tn7 binding to human fibrin DD(E). shares compounds with DDE Tn7 FP inh. FP displacement of TRITC-Tn7 peptide from DD(E); 0% set at plate's compound-well median. inhibition, % at 8.3 µM. 460 tested, 5% active. AID 720628;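 active means inhibition above the campaign cutoff, the mean of compounds within control limits plus 3 SD, cut at about 14% in these data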;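 further: 100% = median FP of high control wells holding Aha-Tn7 inhibitor peptide; displacers lower polarization since freed probe rises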
DDE Tn7 FP ctr – DD(E)-Tn7 binding inhibition, counter-screen | 460 tested, 3% active | fibrin DD(E), TRITC-Tn7 probe displacement, fluorescence polarization | inhibition, % at 8.3 µM | shares compounds with DDE Tn7 FP inh;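 active means inhibition above the cutoff, the mean of compounds lying between the control bounds plus 3 SD of those compounds, cut at about 17% in these data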;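 further: 0% = median of compound sample wells and 100% = excess unlabeled Aha-Tn7 peptide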
Numbers without * were called inactive; x = not tested or not shown; ! = repeats disagree.

SMILES | PolyA inh | MT1-MMP act inh | SKN-1 inh | DDE Tn7 FP inh | DAGLB inh | DDE Tn6 FP inh | Tn7 DDE conf | DDE Tn7 FP ctr
COc1ccc(OCC(=O)Nc2c3c(nn2C(C)(C)C)CS(=O)(=O)C3)cc1 | -5 | 1 | -16 | 1 | 1 | 5 | x | x
Cc1cc(C)n2c(SCc3ccc(Br)cc3)nnc2n1 | -7 | 1 | 6 | 2 | x | 1 | x | x
CCCCCC[C@@H](CCCc1ccccc1OC)CN(CCCC)S(C)(=O)=O | x | x | x | 3 | x | -5 | x | x
O=c1[nH]c(-[n+]2ccccc2)c(/C=N/NC([S-])=Nc2ccccc2)s1 | 1 | -106 | 0 | 15* | -2 | -2 | 10 | 6
COc1ccc(N=Nc2nc3ccc(Br)cc3n2C)cc1 | -29 | -205 | -63 | 55* | -23 | 6 | 2 | 0
COC(=O)c1ccc(Cn2c(C)c(C(=O)NCc3ccc(Cl)c(Cl)c3)sc2=O)o1 | x | 6 | 3 | 1 | x | -2 | x | x
CCOC(=O)N1CCN(C(=O)C[C@H]2C[C@@]3(C(=O)OC)C(=C[C@H](COCc4ccccc4)O[C@@H]3C)N(CCc3ccc(OC)c(OC)c3)C2=O)CC1 | x | x | x | 4 | x | -4 | x | x
COC(=O)[C@H]1C[C@@]2(N3CCCC3)c3ccccc3N[C@H]2N1S(=O)(=O)c1ccc([N+](=O)[O-])cc1 | x | x | x | 2 | x | 3 | x | x
Cc1ccc(NC(=S)NCc2ccc(Cl)cc2)c(OC(F)F)c1 | 8 | 1 | -8 | 14* | -4 | 7 | 11 | 0
COC(=O)c1ccc(Cn2c(C)c(C(=O)NCc3ccc(C#N)cc3)sc2=O)o1 | x | 5 | 14 | 14* | x | -4 | 5 | -1
S=c1[nH]nc(-c2cc(-c3ccccc3)n[nH]2)n1N=Cc1cccc(OCc2ccccc2)c1 | x | x | x | 1 | x | 11 | x | x
Oc1ccc(CNc2ccc(C(F)(F)F)cc2F)c2cccnc12 | x | x | x | 5 | x | -1 | x | x
Nc1ccc2c(c1)C/C(=C/c1ccco1)C2=O | 19 | -10 | 4 | 0 | 0 | -3 | x | x
COc1ccc(CCNC(=O)c2c(N)[nH]c(C(=O)c3ccccc3)c2-c2ccc(N(C)C)cc2)cc1 | x | x | x | -3 | x | 0 | x | x
CCOC(=O)C1(Cc2cccc(F)c2)CCN(Cc2ccon2)CC1 | -12 | -1 | 2 | 14* | x | 4 | -3 | -5
O=C(Cc1ccccc1)NNC1=NS(=O)(=O)c2ccccc21 | 26 | -6 | 2 | 14* | 2 | -2 | -4 | -9
Cc1cccc(NC(=O)c2cccc3c2-c2ccccc2C3=O)c1C | x | x | x | 9 | x | 3 | x | x
CC1CN(C(=O)c2ccccc2)OC(c2ccc3c(c2)OCO3)O1 (centres undefined) | -7 | -1 | 9 | 15* | -4 | 6 | -3 | -1
CCCCN(C)C(=O)c1cc2cc3ccc(OC)cc3nc2s1 | -16 | 3 | -3 | 15* | -2 | -2 | 4 | 5
C[C@@H]1COC(=O)[C@H](Cc2ccc(F)cc2)C/C=C\C[C@@H](CC(=O)NCCO)C(=O)N1 | x | 1 | 29 | 15* | -2 | 9 | -7 | -11
O=C(CCS(=O)(=O)c1cc2c(cc1Br)CCN2C(=O)C1CC1)N1CCN(c2ccccn2)CC1 | x | x | x | -3 | x | 3 | x | x
COc1ccc(S[C@]2(C(=O)N3CCOCC3)CC(=O)N(S(=O)(=O)c3ccc(F)cc3)[C@@H]2c2ccc(OC)cc2)cc1 | x | x | x | 1 | x | 2 | x | x
CCOC(=O)N1CCN(C(=O)C[C@@H]2C(=O)N3CCCC4=C3[C@@]2(C(=O)OC)CCCC4)CC1 | x | x | x | -3 | x | -1 | x | x
O=C(CSc1nnnn1C1CCCC1)Nc1cccc(NC(=O)c2ccco2)c1 | 25 | 7 | 0 | 4 | -1 | 0 | x | x
Cc1cc2c(cc1C)C(c1cccc([N+](=O)[O-])c1)CC(=O)N2 (centres undefined) | -17 | x | -5 | 14* | 1 | -3 | 4 | -3
SMILES | PolyA inh | MT1-MMP act inh | SKN-1 inh | DDE Tn7 FP inh | DAGLB inh | DDE Tn6 FP inh | Tn7 DDE conf | DDE Tn7 FP ctr
Cc1cc(C)cc(NC(=O)N2CCN(Cc3ccc4c(c3)OCO4)CC2)c1 | -3 | 2 | -9 | 14* | -1 | -2 | 2 | 0
Cc1cccc(N2C(=O)CN(Cc3cccs3)C2=S)c1 | 18 | -7 | 6 | 15* | -4 | -1 | 1 | 1
C=CCOc1ccc2c(c1)CCC1C2CCC2(C)C(O)C(O)CC12 (centres undefined) | x | 5 | 15 | 14* | 1 | 3 | 3 | -1
CC(C)C1C(C#N)=C(N)SC(N)=C1C#N | -1 | -4 | -19 | 14* | -2 | 6 | 2 | 0
O=C(NC1CCN(S(=O)(=O)c2ccc(Cl)cc2)CC1)C1CCCCC1 | 8 | 0 | 19 | 14* | 2 | 3 | -1 | -6
O=C(NCc1ccccc1)c1ccc(CO)cc1 | x | x | x | -2 | x | -1 | x | x
CCc1c(C)nc2ncnn2c1NCc1cccs1 | -7 | -3 | -2 | -4 | -4 | -2 | x | x
O=C1CCCC2=C1C(c1ccsc1)CC(=O)N2c1ccccc1F (centres undefined) | 25 | 4 | 6 | 15* | -2 | 4 | 1 | -2
CN(C)S(=O)(=O)c1cccc(NC(=O)C2CCN(S(=O)(=O)c3cccs3)CC2)c1 | x | -15 | -12 | 14* | -4 | -4 | -6 | -7
Cc1nc(Nc2nc(CSc3nc4ccccc4[nH]3)cc(=O)[nH]2)nc2ccccc12 | 4 | 12 | 14 | -7 | 2 | 15 | x | x
CCOc1ccc(-c2nnc(-c3cccs3)o2)cc1OCC | -1 | 2 | 15 | 3 | -10 | 6 | x | x
Cn1c(=O)c(NC2CCCCC2)c2c3c(cccc31)C(=O)c1ccccc1-2 | x | -147 | -55 | 19* | -272 | -1 | 2 | 11
